Laboratory results taken from ChEMBL document CHEMBL2150901, “Synthesis and biological activity of tricyclic cycloalkylimidazo-, pyrimido- and diazepinopurinediones” (Eur J Med Chem, 2011).
pKi: −log10 of the molar value. Calls of active or inactive are those of the source. No cut-off for these calls is given here.

How the values were obtained:
[1] = tested on: Rattus norvegicus; assay: Neurotoxicity in Sprague-Dawley albino rat assessed as minimal motor impairment at 30 mg/kg, po after 4 hrs by rotorod test; format: toxicity, organism-based; parameters: dose 30 mg/kg, route oral; settings: in vivo
Method in brief: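 Male Sprague-Dawley albino rats (100–150 g), groups of 4, dosed orally with a suspension in 0.5% methylcellulose/water. Neurotoxicity was scored as minimal motor impairment on the rotorod at 0.25, 0.5, 1 and 4 h. Results are reported as animals showing toxicity per animals tested.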

[2] = tested on: Rattus norvegicus; assay: Anticonvulsant activity in Sprague-Dawley albino rat assessed as protection against subcutaneous pentylenetetrazole-induced seizures at 50 mg/kg, po after 1 hr; format: functional, organism-based; parameters: dose 50 mg/kg
Method in brief: (§1)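 Male Sprague-Dawley albino rats (100–150 g), groups of 4. Oral suspension in 0.5% methylcellulose/water. Protection assessed by maximal electroshock or subcutaneous pentylenetetrazole; motor impairment by rotorod. Time points 0.25–4 h. Value is protected (or toxic)/tested animals.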

[3] = tested on: Rattus norvegicus; assay: Anticonvulsant activity in Sprague-Dawley albino rat assessed as protection against subcutaneous pentylenetetrazole-induced seizures at 50 mg/kg, po after 2 hrs; format: functional, organism-based; parameters: dose 50 mg/kg; method in brief: as §1
[4] = tested on: Mus musculus; assay: Anticonvulsant activity in F1 albino mouse assessed as protection against subcutaneous pentylenetetrazole-induced seizures at 100 mg/kg, ip after 1 hr; format: functional, organism-based; parameters: dose 100 mg/kg
Method in brief: (§2)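 Male albino F-1 mice (18–25 g), groups of 1–5 (rotorod 2–8). Compound given ip as a suspension in 0.5% methylcellulose at 30, 100 and 300 mg/kg. Seizures by maximal electroshock or subcutaneous pentylenetetrazole; neurotoxicity by rotorod. Read at 0.5 and 4 h, with some at 0.25, 1 and 2 h. Value is the minimum active dose, with protected (or toxic)/tested animals.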

[5] = tested on: Rattus norvegicus; assay: Neurotoxicity in Sprague-Dawley albino rat assessed as minimal motor impairment at 30 mg/kg, po after 0.25 hrs by rotorod test; format: toxicity, organism-based; parameters: dose 30 mg/kg, route oral; settings: in vivo; method in brief: as §1
[6] = tested on: Mus musculus; assay: Anticonvulsant activity in F1 albino mouse assessed as protection against maximal electroshock-induced seizures at 300 mg/kg, ip after 0.25 hrs; format: functional, organism-based; parameters: dose 300 mg/kg; method in brief: as §2
[7] = target: T1, Adenosine receptor A1 (Rattus norvegicus, UniProt P25099); assay: Displacement of [3H]CCPA from adenosine A1 receptor in rat brain cortical membrane; format: cell membranes
T1 sequence (P25099 whole entry): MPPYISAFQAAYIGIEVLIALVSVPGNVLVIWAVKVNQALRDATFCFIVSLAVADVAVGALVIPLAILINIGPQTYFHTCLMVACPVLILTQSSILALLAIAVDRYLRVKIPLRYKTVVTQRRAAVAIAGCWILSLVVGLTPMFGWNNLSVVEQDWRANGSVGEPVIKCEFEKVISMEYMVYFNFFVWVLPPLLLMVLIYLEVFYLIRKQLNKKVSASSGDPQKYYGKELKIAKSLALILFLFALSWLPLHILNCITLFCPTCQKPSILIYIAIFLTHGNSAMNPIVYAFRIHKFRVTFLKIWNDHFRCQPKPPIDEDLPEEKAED

[8] = tested on: Mus musculus; assay: Anticonvulsant activity in F1 albino mouse assessed as protection against maximal electroshock-induced seizures at 300 mg/kg, ip after 1 hr; format: functional, organism-based; parameters: dose 300 mg/kg; method in brief: as §2
[9] = tested on: Rattus norvegicus; assay: Anticonvulsant activity in Sprague-Dawley albino rat assessed as protection against subcutaneous pentylenetetrazole-induced seizures at 50 mg/kg, po after 0.25 hrs; format: functional, organism-based; parameters: dose 50 mg/kg; method in brief: as §1
[10] = tested on: Rattus norvegicus; assay: Anticonvulsant activity in Sprague-Dawley albino rat assessed as protection against maximal electroshock-induced seizures at 30 mg/kg, po after 4 hrs; format: functional, organism-based; parameters: dose 30 mg/kg; method in brief: as §1
[11] = tested on: Rattus norvegicus; assay: Anticonvulsant activity in Sprague-Dawley albino rat assessed as protection against subcutaneous pentylenetetrazole-induced seizures at 50 mg/kg, po after 4 hrs; format: functional, organism-based; parameters: dose 50 mg/kg; method in brief: as §1
[12] = organism: Rattus norvegicus; assay: Selectivity ratio of Ki for adenosine A1 receptor in rat brain cortical membrane to Ki for adenosine A2A receptor in rat brain striatal membrane; format: cell membranes
Method in brief: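 Ki ratios from radioligand competition binding. Rat A1 used brain cortical membranes and rat A2A used brain striatal membranes. Human A1 and A2A used membranes of CHO cells expressing the receptors. A1 radioligand [³H]CCPA; A2A radioligand [³H]MSX-2. Potent compounds were tested at 6–7 concentrations spanning 3 orders of magnitude.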

[13] = tested on: Rattus norvegicus; assay: Anticonvulsant activity in Sprague-Dawley albino rat assessed as protection against maximal electroshock-induced seizures at 30 mg/kg, po after 0.5 hrs; format: functional, organism-based; parameters: dose 30 mg/kg; method in brief: as §1
[14] = tested on: Mus musculus; assay: Anticonvulsant activity in F1 albino mouse assessed as protection against subcutaneous pentylenetetrazole-induced seizures at 100 mg/kg, ip after 0.25 hrs; format: functional, organism-based; parameters: dose 100 mg/kg; method in brief: as §2
[15] = tested on: Mus musculus; assay: Anticonvulsant activity in F1 albino mouse assessed as protection against subcutaneous pentylenetetrazole-induced seizures at 300 mg/kg, ip after 0.5 hrs; format: functional, organism-based; parameters: dose 300 mg/kg; method in brief: as §2
[16] = tested on: Mus musculus; assay: Neurotoxicity in F1 albino mouse assessed as minimal motor impairment at 300 mg/kg, ip after 0.25 hrs by rotorod test; format: toxicity, organism-based; parameters: dose 300 mg/kg, route intraperitoneal; settings: in vivo; method in brief: as §2
[17] = tested on: Rattus norvegicus; assay: Anticonvulsant activity in po dosed Sprague-Dawley albino rat assessed as protection against subcutaneous pentylenetetrazole-induced seizures after 0.25 hrs; format: functional
[18] = tested on: Rattus norvegicus; assay: Anticonvulsant activity in Sprague-Dawley albino rat assessed as protection against maximal electroshock-induced seizures at 30 mg/kg, po after 1 hr; format: functional, organism-based; parameters: dose 30 mg/kg; method in brief: as §1
[19] = tested on: Rattus norvegicus; assay: Anticonvulsant activity in Sprague-Dawley albino rat assessed as protection against maximal electroshock-induced seizures at 30 mg/kg, po after 2 hrs; format: functional, organism-based; parameters: dose 30 mg/kg; method in brief: as §1
[20] = target: Adenosine receptor A2a (Rattus norvegicus, UniProt P30543); assay: Displacement of [3H]MSX-2 from adenosine A2A receptor in rat brain striatal membrane; format: cell membranes
[21] = tested on: Mus musculus; assay: Anticonvulsant activity in F1 albino mouse assessed as protection against subcutaneous pentylenetetrazole-induced seizures at 300 mg/kg, ip after 4 hrs; format: functional, organism-based; parameters: dose 300 mg/kg; method in brief: as §2
[22] = tested on: Mus musculus; assay: Neurotoxicity in F1 albino mouse assessed as minimal motor impairment at 300 mg/kg, ip after 4 hrs by rotorod test; format: toxicity, organism-based; parameters: dose 300 mg/kg, route intraperitoneal; settings: in vivo; method in brief: as §2
[23] = tested on: Mus musculus; assay: Anticonvulsant activity in F1 albino mouse assessed as protection against maximal electroshock-induced seizures at 300 mg/kg, ip after 0.5 hrs; format: functional, organism-based; parameters: dose 300 mg/kg; method in brief: as §2
[24] = tested on: Mus musculus; assay: Neurotoxicity in F1 albino mouse assessed as minimal motor impairment at 300 mg/kg, ip after 1 hr by rotorod test; format: toxicity, organism-based; parameters: dose 300 mg/kg, route intraperitoneal; settings: in vivo; method in brief: as §2
[25] = tested on: Rattus norvegicus; assay: Neurotoxicity in Sprague-Dawley albino rat assessed as minimal motor impairment at 30 mg/kg, po after 0.5 hrs by rotorod test; format: toxicity, organism-based; parameters: dose 30 mg/kg, route oral; settings: in vivo; method in brief: as §1
[26] = tested on: Mus musculus; assay: Anticonvulsant activity in F1 albino mouse assessed as protection against maximal electroshock-induced seizures at 300 mg/kg, ip after 4 hrs; format: functional, organism-based; parameters: dose 300 mg/kg; method in brief: as §2
[27] = tested on: Rattus norvegicus; assay: Neurotoxicity in Sprague-Dawley albino rat assessed as minimal motor impairment at 30 mg/kg, po after 1 hr by rotorod test; format: toxicity, organism-based; parameters: dose 30 mg/kg, route oral; settings: in vivo; method in brief: as §1
[28] = tested on: Rattus norvegicus; assay: Anticonvulsant activity in Sprague-Dawley albino rat assessed as protection against subcutaneous pentylenetetrazole-induced seizures at 50 mg/kg, po after 0.5 hrs; format: functional, organism-based; parameters: dose 50 mg/kg; method in brief: as §1
[29] = tested on: Mus musculus; assay: Neurotoxicity in F1 albino mouse assessed as minimal motor impairment at 300 mg/kg, ip after 0.5 hrs by rotorod test; format: toxicity, organism-based; parameters: dose 300 mg/kg, route intraperitoneal; settings: in vivo; method in brief: as §2

Chain of Adenosine receptor A2a (P30543 whole entry): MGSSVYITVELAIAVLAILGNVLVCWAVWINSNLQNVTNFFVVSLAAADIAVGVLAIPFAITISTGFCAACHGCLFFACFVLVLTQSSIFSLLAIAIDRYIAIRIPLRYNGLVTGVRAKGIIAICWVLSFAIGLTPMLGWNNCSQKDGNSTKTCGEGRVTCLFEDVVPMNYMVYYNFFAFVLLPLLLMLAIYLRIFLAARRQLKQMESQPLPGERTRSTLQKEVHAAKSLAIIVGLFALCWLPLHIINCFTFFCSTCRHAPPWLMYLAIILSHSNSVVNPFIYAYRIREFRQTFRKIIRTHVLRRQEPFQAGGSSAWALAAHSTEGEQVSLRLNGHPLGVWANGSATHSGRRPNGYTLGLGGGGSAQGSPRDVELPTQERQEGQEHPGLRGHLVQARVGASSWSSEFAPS

Cn1c(=O)c2c(nc3n2CCCN3CC2CCCCC2)n(C)c1=O
Activity [1]: Non-toxic | Activity [2]: Active | Activity [3]: inactive | Activity [4]: inactive | Activity [5]: Non-toxic | Activity [6]: inactive | pKi [7]: 5.60 | Activity [8]: inactive | Activity [9]: Active | Activity [10]: inactive | Activity [11]: Active | Ratio Ki [12]: 4 | Activity [13]: inactive | Activity [14]: Active | Activity [15]: Active | Activity [16]: Non-toxic | ED50 [17]: > 200 mg/kg | Activity [18]: inactive | Activity [19]: inactive | pKi [20]: 6.21 | Activity [21]: inactive | Activity [22]: Non-toxic | Activity [23]: inactive | Activity [24]: Non-toxic | Activity [25]: Non-toxic | Activity [26]: inactive | Activity [27]: Non-toxic | Activity [28]: Active | Activity [29]: Non-toxic
